{"source": "ChEMBL document CHEMBL4706672", "about": "(J Med Chem, 2021)", "key": {"[1]": {"target": "Protein cereblon/E3 ubiquitin-protein ligase SHPRH (Homo sapiens) (UniProt Q96SW2+Q149N8)", "sequence (Q149N8 whole entry, looked up)": "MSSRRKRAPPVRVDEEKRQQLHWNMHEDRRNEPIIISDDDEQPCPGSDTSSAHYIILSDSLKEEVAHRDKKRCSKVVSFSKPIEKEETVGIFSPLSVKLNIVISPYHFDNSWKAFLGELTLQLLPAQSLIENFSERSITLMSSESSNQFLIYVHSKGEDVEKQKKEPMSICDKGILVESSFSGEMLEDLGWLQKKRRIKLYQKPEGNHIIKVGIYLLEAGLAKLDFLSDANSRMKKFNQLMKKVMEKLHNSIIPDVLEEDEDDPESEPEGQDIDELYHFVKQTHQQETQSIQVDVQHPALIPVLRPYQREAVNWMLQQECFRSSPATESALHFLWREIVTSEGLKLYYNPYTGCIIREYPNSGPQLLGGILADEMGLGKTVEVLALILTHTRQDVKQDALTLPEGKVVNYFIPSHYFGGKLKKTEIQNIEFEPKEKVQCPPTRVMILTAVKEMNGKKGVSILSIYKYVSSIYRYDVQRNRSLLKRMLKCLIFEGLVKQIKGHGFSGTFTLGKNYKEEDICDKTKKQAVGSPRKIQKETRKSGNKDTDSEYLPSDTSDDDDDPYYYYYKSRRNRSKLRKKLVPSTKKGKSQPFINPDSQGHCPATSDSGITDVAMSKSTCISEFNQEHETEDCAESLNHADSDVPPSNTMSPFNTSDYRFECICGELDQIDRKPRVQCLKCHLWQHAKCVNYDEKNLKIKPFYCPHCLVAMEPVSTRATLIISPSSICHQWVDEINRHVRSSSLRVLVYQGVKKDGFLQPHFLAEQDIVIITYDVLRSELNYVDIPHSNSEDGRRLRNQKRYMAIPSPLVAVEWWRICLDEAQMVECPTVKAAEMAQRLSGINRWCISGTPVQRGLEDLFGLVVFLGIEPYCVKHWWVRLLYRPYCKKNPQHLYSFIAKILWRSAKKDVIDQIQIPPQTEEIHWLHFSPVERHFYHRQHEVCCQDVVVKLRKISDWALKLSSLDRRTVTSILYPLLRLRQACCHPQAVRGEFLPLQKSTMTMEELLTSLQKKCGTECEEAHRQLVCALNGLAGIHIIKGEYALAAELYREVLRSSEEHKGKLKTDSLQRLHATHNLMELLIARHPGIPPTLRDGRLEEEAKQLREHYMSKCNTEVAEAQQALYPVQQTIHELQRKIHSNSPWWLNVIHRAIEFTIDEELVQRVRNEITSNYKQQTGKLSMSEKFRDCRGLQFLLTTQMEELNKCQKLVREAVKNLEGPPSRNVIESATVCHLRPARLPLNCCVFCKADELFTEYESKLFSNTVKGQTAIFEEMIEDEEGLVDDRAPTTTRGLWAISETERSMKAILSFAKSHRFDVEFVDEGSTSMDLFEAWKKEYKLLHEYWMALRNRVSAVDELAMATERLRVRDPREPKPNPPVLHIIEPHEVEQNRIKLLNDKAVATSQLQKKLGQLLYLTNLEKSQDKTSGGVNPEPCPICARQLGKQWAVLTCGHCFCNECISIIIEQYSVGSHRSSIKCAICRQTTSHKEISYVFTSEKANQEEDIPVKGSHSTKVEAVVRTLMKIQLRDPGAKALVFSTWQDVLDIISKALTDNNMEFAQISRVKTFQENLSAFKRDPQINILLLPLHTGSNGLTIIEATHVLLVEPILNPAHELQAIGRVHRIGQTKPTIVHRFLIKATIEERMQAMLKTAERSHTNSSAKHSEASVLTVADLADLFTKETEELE", "sequence (Q96SW2 whole entry, looked up)": "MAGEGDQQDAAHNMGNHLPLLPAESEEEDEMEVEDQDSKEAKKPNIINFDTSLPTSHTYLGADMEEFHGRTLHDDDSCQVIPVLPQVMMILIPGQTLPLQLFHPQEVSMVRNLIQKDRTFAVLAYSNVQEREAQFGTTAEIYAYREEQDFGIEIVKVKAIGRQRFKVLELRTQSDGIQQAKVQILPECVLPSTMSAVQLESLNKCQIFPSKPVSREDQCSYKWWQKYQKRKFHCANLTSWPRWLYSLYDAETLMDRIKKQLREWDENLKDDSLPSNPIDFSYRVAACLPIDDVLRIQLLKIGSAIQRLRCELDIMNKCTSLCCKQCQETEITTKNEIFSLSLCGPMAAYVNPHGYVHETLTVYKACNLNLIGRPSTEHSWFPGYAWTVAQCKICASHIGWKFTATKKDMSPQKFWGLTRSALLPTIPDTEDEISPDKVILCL", "assay": "Protac activity at CRBN/SHPRH in human BxPC-3 cells assessed as SHPRH degradation incubated for 16 hrs by proteomic analysis", "type": "cell-based", "procedure,_shortened": "(§1)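 TMT 10plex proteomics. […] Samples (75 μg) were reduced with DTT, alkylated with 2-chloroacetamide, acetone-precipitated, trypsin-digested overnight at 37 °C and TMT-labeled for LC-MS/MS relative quantitation.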"}, "[2]": {"target": "Protein cereblon/Carbohydrate sulfotransferase 14 (Homo sapiens) (UniProt Q96SW2+Q8NCH0)", "assay": "Protac activity at CRBN/CHST14 in human BxPC-3 cells assessed as CHST14 degradation incubated for 16 hrs by proteomic analysis", "type": "cell-based", "procedure,_shortened": "as §1"}, "[3]": {"target": "Protein cereblon/Nectin-1 (Homo sapiens) (UniProt Q96SW2+Q15223)", "assay": "Protac activity at CRBN/Nectin-1 in human BxPC-3 cells assessed as Nectin-1 degradation incubated for 16 hrs by proteomic analysis", "type": "cell-based", "procedure,_shortened": "as §1"}, "[4]": {"target": "Protein cereblon/Agrin (Homo sapiens) (UniProt Q96SW2+O00468)", "assay": "Protac activity at CRBN/Agrin in human BxPC-3 cells assessed as Agrin degradation incubated for 16 hrs by proteomic analysis", "type": "cell-based", "procedure,_shortened": "as §1"}, "[5]": {"target": "T1, Protein cereblon/E3 ubiquitin-protein ligase ZFP91 (Homo sapiens, UniProt Q96SW2+Q96JP5)", "T1 sequence (Q96JP5 2-570 partner limits assumed)": "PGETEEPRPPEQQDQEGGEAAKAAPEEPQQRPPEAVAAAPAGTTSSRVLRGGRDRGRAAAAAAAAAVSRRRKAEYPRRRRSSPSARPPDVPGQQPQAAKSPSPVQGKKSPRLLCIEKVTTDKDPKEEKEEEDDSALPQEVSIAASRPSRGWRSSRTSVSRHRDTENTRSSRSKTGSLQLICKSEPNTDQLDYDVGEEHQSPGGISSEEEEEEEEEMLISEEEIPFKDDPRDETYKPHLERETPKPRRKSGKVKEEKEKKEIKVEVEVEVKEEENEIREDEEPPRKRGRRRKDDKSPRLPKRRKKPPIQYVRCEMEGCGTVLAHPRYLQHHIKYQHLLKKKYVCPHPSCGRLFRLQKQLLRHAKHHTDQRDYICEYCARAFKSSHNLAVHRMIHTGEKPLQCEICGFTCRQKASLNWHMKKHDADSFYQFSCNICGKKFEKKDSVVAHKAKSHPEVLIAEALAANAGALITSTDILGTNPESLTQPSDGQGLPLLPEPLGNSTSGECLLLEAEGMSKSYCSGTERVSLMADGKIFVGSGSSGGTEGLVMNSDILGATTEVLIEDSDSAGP", "T1 sequence (Q96SW2 whole entry)": "as the sequence (Q96SW2 whole entry, looked up) above", "assay": "Protac activity at CRBN/ZFP91 in human MIA PaCa-2 cells assessed as ZF91 protein degradation at 0.1 to 0.5 uM incubated for 16 hrs in presence of proteasome inhibitor carfilzomib by western blot analysis", "type": "cell-based", "conditions": "dose 0.1-0.5 µM"}, "[6]": {"assay": "Upregulation of DNAJB9 protein levels in human BxPC-3 cells incubated for 16 hrs by proteomic analysis", "type": "functional", "procedure,_shortened": "(§2)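 BxPC-3 cells exposed 16 h in triplicate (control, PROTAC) or duplicate (other arms); lysed in RIPA at 4 °C, 75 μg protein per sample. Reduced with DTT (1 h, 55 °C), alkylated with 2-chloroacetamide, acetone-precipitated, trypsin-digested overnight at 37 °C, TMT 10plex labelled, relative quantitation by LC-tandem MS.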"}, "[7]": {"target": "T1, Protein cereblon/E3 ubiquitin-protein ligase ZFP91", "assay": "Protac activity at CRBN/ZFP91 in human BxPC-3 cells assessed as ZF91 protein degradation at 1 uM incubated for 16 hrs in presence of proteasome inhibitor carfilzomib by western blot analysis", "type": "cell-based", "procedure,_shortened": "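BxPC-3 cells pretreated 1 h with carfilzomib at 1 μM, then exposed 16 h. Lysates blotted for ZFP91 with GAPDH control; bands quantified by densitometry.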"}, "[8]": {"assay": "Upregulation of AP-1 protein levels in human BxPC-3 cells incubated for 16 hrs by proteomic analysis", "type": "functional", "procedure,_shortened": "as §2"}, "[9]": {"target": "Protein cereblon/Protein FAM3C (Homo sapiens) (UniProt Q96SW2+Q92520)", "assay": "Protac activity at CRBN/FAM3C in human BxPC-3 cells assessed as FAM3C degradation incubated for 16 hrs by proteomic analysis", "type": "cell-based", "procedure,_shortened": "as §1"}, "[10]": {"target": "Protein cereblon/Epithelial discoidin domain-containing receptor 1 (Homo sapiens) (UniProt Q08345+Q96SW2)", "sequence (Q08345 whole entry, looked up, the tested form may be a part)": "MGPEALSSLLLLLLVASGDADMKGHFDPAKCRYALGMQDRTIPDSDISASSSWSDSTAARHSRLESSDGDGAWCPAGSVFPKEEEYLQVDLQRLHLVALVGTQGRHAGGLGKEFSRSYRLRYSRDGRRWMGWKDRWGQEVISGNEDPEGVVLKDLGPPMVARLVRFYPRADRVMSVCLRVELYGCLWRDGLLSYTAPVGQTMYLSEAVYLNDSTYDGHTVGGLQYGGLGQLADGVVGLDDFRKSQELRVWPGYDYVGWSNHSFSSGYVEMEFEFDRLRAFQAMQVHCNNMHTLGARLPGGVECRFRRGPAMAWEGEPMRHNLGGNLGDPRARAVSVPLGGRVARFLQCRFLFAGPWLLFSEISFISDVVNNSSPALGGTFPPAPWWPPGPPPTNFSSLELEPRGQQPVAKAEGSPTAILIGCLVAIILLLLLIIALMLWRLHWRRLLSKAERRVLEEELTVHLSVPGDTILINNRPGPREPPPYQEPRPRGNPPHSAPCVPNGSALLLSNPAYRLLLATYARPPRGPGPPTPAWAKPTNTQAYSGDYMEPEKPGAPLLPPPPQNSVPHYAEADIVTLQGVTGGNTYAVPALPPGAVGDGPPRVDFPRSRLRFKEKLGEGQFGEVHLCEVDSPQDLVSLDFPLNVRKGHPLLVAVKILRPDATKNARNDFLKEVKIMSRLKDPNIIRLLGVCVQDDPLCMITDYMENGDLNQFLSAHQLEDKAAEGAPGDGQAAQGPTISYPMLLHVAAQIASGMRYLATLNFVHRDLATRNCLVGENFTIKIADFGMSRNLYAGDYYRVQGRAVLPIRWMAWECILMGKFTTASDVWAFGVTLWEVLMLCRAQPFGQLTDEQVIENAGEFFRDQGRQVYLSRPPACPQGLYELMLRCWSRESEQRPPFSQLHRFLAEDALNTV", "sequence (Q96SW2 whole entry, looked up, the tested form may be a part)": "as the sequence (Q96SW2 whole entry, looked up) above", "assay": "Protac activity at CRBN/DDR1 in human BxPC-3 cells assessed as DDR1 degradation incubated for 16 hrs by proteomic analysis", "type": "cell-based", "procedure,_shortened": "as §1"}, "[11]": {"target": "Protein cereblon/Signal transducer and activator of transcription 3 (Homo sapiens, UniProt P40763+Q96SW2)", "assay": "Protac activity at CRBN/STAT3 in human BxPC-3 cells assessed as decrease in STAT3 expression level at 2 to 6 uM incubated for 12 hrs in presence of proteasome inhibitor MG132 by western blot analysis", "type": "cell-based", "conditions": "dose 2-6 µM", "procedure,_shortened": "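Immunoblot of BxPC-3 cells given a 2 h pretreatment with MG132 at 10 μM, then test agent for 12 h. Cell lysis, BCA assay, SDS-PAGE/PVDF, probed for STAT3, pSTAT3 and NQO1 with GAPDH as reference.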"}, "[12]": {"target": "Protein cereblon/SOSS complex subunit B1 (Homo sapiens) (UniProt Q96SW2+Q9BQ15)", "sequence (Q96SW2 whole entry, looked up)": "as above", "sequence (Q9BQ15 whole entry, looked up)": "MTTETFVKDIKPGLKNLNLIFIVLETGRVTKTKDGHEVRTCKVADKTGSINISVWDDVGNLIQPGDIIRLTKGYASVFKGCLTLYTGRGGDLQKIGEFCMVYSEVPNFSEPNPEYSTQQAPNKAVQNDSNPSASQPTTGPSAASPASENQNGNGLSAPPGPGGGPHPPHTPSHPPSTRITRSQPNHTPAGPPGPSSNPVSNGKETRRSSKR", "assay": "Protac activity at CRBN/NABP2 in human BxPC-3 cells assessed as NABP2 degradation incubated for 16 hrs by proteomic analysis", "type": "cell-based", "procedure,_shortened": "as §1"}, "MIA PaCa-2": {"tested_on": "MIA PaCa-2", "assay": "Antiproliferative activity against human MIA PaCa-2 cells assessed as reduction in cell viability incubated for 3 days by MTT assay", "type": "functional, cell-based", "conditions": "MIA PaCa-2, 72 h", "procedure,_shortened": "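MTT assay. Cells were seeded at 3000–6000/well and incubated overnight, then exposed to compound or DMSO vehicle for 3 days in RPMI-1640 or DMEM with 10% FBS at 37 °C, 5% CO2. MTT (3 mg/ml) was added for 3 h at 37 °C, formazan was dissolved in DMSO and absorbance read at 570 nm. IC50 from three independent experiments, mean ± SD.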"}, "[13]": {"target": "T1, Protein cereblon/E3 ubiquitin-protein ligase ZFP91", "assay": "Protac activity at CRBN/ZFP91 in human BxPC-3 cells assessed as degradation of ZFP91 at 0.5 uM incubated for 16 hrs in presence of napabucasin by western blot analysis", "type": "cell-based", "procedure,_shortened": "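Whole-cell lysates immunoblotted for ZFP91, GAPDH reference, densitometric quantification.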"}, "[14]": {"assay": "Upregulation of AKR1C2 protein levels in human BxPC-3 cells incubated for 16 hrs by proteomic analysis", "type": "functional", "procedure,_shortened": "as §2"}, "[15]": {"assay": "Upregulation of ECM1 protein levels in human BxPC-3 cells incubated for 16 hrs by proteomic analysis", "type": "functional", "procedure,_shortened": "as §2"}, "[16]": {"assay": "Upregulation of BACH1 protein levels in human BxPC-3 cells incubated for 16 hrs by proteomic analysis", "type": "functional", "procedure,_shortened": "as §2"}, "[17]": {"target": "Protein cereblon/Cystatin-C (Homo sapiens) (UniProt P01034+Q96SW2)", "sequence (P01034 whole entry, looked up)": "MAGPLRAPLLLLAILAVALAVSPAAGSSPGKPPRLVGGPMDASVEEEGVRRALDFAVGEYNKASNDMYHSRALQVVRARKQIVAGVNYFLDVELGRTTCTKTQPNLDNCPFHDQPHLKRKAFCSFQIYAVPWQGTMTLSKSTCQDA", "sequence (Q96SW2 whole entry, looked up)": "as the sequence (Q96SW2 whole entry, looked up) above", "assay": "Protac activity at CRBN/CST3 in human BxPC-3 cells assessed as CST3 degradation incubated for 16 hrs by proteomic analysis", "type": "cell-based", "procedure,_shortened": "as §1"}, "[18]": {"target": "Protein cereblon/Pleckstrin homology-like domain family B member 1 (Homo sapiens) (UniProt Q96SW2+Q86UU1)", "assay": "Protac activity at CRBN/PHLDB1 in human BxPC-3 cells assessed as PHLDB1 degradation incubated for 16 hrs by proteomic analysis", "type": "cell-based", "procedure,_shortened": "as §1"}, "BXPC-3": {"tested_on": "BXPC-3", "assay": "Antiproliferative activity against ZFP91 knockdown human BxPC-3 cells assessed as reduction in cell viability incubated for 48 hrs by MTT assay", "type": "functional, cell-based", "conditions": "BXPC-3, 48 h", "procedure,_shortened": "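BxPC-3 cells were transfected with ZFP91 siRNA or scrambled control siRNA using Lipofectamine RNAiMAX in Opti-MEM, 5 pmol siRNA per complex. Compound was added together with the siRNA complex.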"}, "[19]": {"target": "Protein cereblon/Desmoplakin (Homo sapiens) (UniProt Q96SW2+P15924)", "assay": "Protac activity at CRBN/DSP in human BxPC-3 cells assessed as DSP degradation incubated for 16 hrs by proteomic analysis", "type": "cell-based", "procedure,_shortened": "as §1"}, "[20]": {"target": "Signal transducer and activator of transcription 3 (Homo sapiens) (UniProt P40763)", "sequence (P40763 whole entry)": "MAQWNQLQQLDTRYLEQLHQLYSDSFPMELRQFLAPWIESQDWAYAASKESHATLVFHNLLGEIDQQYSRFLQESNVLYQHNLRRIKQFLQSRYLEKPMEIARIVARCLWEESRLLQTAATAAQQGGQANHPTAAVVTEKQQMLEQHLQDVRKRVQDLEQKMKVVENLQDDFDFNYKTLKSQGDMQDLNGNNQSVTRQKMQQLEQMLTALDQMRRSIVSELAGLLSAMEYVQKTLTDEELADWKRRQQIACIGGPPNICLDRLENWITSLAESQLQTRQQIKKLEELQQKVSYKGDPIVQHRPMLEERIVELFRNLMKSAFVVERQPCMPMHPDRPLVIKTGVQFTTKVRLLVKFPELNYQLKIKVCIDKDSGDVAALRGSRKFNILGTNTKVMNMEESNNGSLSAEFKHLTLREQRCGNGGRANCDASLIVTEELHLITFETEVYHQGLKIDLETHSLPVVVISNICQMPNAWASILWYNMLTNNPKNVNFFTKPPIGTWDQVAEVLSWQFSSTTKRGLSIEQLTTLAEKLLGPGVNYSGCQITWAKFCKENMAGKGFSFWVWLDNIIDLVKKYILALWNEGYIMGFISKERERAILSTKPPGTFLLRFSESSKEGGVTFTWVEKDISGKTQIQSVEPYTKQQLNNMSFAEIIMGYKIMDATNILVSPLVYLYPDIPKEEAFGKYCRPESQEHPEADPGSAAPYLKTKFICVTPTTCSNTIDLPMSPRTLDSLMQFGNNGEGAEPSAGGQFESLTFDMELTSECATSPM", "assay": "Inhibition of STAT3 phosphorylation in human BxPC-3 cells at 1 uM after 16 hrs by western blot analysis", "type": "cell-based", "procedure,_shortened": "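Cells were seeded in 6-well plates (BxPC-3 500 × 10^3, MIA PaCa-2 200 × 10^3 cells/well) and exposed to compound for 16 h. Lysis was at 4 °C by sonication in Tris/NaCl/Triton/SDS buffer, pH 7.4, with protease and phosphatase inhibitors. Lysates were run on SDS-PAGE, transferred to PVDF and probed for STAT3, pSTAT3 and NQO1 with GAPDH as loading control. Immunoblots were imaged on an Odyssey system.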"}}, "note": "Active and inactive are the calls of the source. The rule behind the calls is not given here."}
{"smiles": "O=C1CCC(N2C(=O)c3cccc(NCCCCCC4CCN(CCNC(=O)c5cc6c(o5)C(=O)c5ccccc5C6=O)CC4)c3C2=O)C(=O)N1", "note": "(configuration not stated)", "values": [{"measurement": "log2FC", "setting": "[1]", "value": -0.74}, {"measurement": "log2FC", "setting": "[2]", "value": -0.64}, {"measurement": "log2FC", "setting": "[3]", "value": -0.63}, {"measurement": "log2FC", "setting": "[4]", "value": -0.68}, {"measurement": "Activity", "setting": "[5]", "value": "inactive"}, {"measurement": "log2FC", "setting": "[6]", "value": 1.35}, {"measurement": "Activity", "setting": "[7]", "value": "inactive"}, {"measurement": "log2FC", "setting": "[8]", "value": 1.58}, {"measurement": "log2FC", "setting": "[9]", "value": -0.73}, {"measurement": "log2FC", "setting": "[10]", "value": -0.73}, {"measurement": "Activity", "setting": "[11]", "value": "Active"}, {"measurement": "log2FC", "setting": "[12]", "value": -0.78}, {"measurement": "IC50", "setting": "MIA PaCa-2", "value": 1000, "unit": "nM"}, {"measurement": "Activity", "setting": "[13]", "value": "Active"}, {"measurement": "log2FC", "setting": "[14]", "value": 0.6}, {"measurement": "log2FC", "setting": "[15]", "value": 0.76}, {"measurement": "log2FC", "setting": "[16]", "value": 0.6}, {"measurement": "log2FC", "setting": "[17]", "value": -0.81}, {"measurement": "log2FC", "setting": "[18]", "value": -0.64}, {"measurement": "IC50", "setting": "BXPC-3", "value": 2100, "unit": "nM"}, {"measurement": "log2FC", "setting": "[19]", "value": -0.7}, {"measurement": "inhibition", "setting": "[20]", "value": "Active"}]}
